Compound activity as filed in PubChem.
CCR6 antag: blocks CCL20-driven beta-arrestin recruitment at human CCR6. AID 493098. hit rate 0.49% among 340,000. CHO-K1 CCR6 PathHunter beta-arrestin, luminescence, CCL20-stimulated. P51684. inhibition, % at 20 µM;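 active = compounds whose inhibition of the agonist-driven luminescence signal at 20 µM reaches about 50%, limit read from the data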;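 also: cells stimulated with CCL20 at 14 nM final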
Target sequence (P51684 whole entry, looked up): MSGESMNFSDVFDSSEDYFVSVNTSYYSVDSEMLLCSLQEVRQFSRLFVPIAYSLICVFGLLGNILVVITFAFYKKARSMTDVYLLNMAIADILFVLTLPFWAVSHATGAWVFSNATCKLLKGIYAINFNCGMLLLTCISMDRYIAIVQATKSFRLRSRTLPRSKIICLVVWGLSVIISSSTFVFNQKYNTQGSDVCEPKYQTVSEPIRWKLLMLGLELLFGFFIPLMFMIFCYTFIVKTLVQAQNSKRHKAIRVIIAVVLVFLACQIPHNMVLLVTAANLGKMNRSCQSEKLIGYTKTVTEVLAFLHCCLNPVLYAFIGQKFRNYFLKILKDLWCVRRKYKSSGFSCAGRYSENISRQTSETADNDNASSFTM
APJ antag: APJ receptor antagonism | P35414 | CHO-K1 APJ beta-arrestin complementation, luminescence | inhibition, % at 20 µM | hit rate 0.32% among 330,000 | AID 2521;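 active = inhibition above about 40% at 20 µM, limit read from the data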;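 also: cells challenged with 10 nM apelin-13 agonist together with compound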
CXCR6 inh: inhibitors of human CXCR6 receptor; inhibition, % at 20 µM; O00574; hit rate 0.36% among 360,000; CHO-K1 PathHunter CXCR6 beta-arrestin, luminescence; in the data active = inhibition above about 34%, passing the limit was not always enough;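 also: antagonist mode with CXCL16 agonist at 10 nM final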
EBI2 block: blocks human EBI2 receptor beta-arrestin signaling | inhibition, % at 5 µM | hit rate 0.81% among 360,000 | P32249 | AID 651636 | EBI2 beta-arrestin recruitment, luminescence, 7a,25-OHC stimulated; in the data active = inhibition above about 38%;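 also: enzyme fragment complementation signal reports receptor beta-arrestin coupling in cells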
APJ ag: agonists of human APJ apelin receptor; AID 2520; CHO-K1 APJ PathHunter beta-arrestin, luminescence; 0% DMSO wells, 100% apelin; activation, % at 20 µM; P35414; hit rate 0.11% among 330,000;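 active = activation more than six SD over the plate average, tested at 20 µM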
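Test system – PathHunter CHO-K1 APJ (AGTRL-1) beta-arrestin reporter cells · Input – 1000 cells/well · Compound – single test compound dose, 20 µM final, 1% DMSO · Times – compound stimulation 90 min at 25 °C, detection 60 min · Technique – beta-gal luminescence · Read-out basis – APJ–arrestin association signal · Control set – negative DMSO alone, positive Apelin-13 at 10 nM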
HTR2A ag: activates the mouse 5-HT2A serotonin receptor; P35363; CHO-K1 mHTR2A beta-arrestin complementation, luminescence; percent of 30 µM serotonin response; activation, % at 7.6 µM; hit rate 0.66% among 360,000; AID 624169;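 active = activation above a run cutoff, the mean activation of all tested compounds plus 3 SD, cut at about 14% in these data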
EBI2 conf: EBI2 (human) antagonism, single concentration confirmation; shares compounds with EBI2 block; EBI2 beta-arrestin luminescence, 7a,25-OHC antagonism; inhibition, % at 5 µM; hit rate 29% among 2,400;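 active = inhibition of at least 50%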
EBI2 ag: activates EBI2, counter-screen for EBI2 antagonists. shares compounds with EBI2 block. EBI2-expressing cells, agonist mode, luminescence, 60 min; 0% vehicle, 100% 7α,25-dihydroxycholesterol control. activation, % at 5 µM. 2,400 tested, under 10 active;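 active = activation of at least 50%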
bGal counter: counter-screen for EBI2 antagonists: E. coli beta-galactosidase inhibition | purified beta-galactosidase, luminescent Galacton Star, 15 min | inhibition, % at 5 µM | shares compounds with EBI2 block | AID 652176 | hit rate 1% among 2,400;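 active = replicate-average signal at least 3 plate SD below neutral wells, shown as high inhibition, flagging enzyme-inhibiting false positives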;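 also: higher means stronger loss of beta-gal luminescence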
Numbers stand for hits; 0 = inactive; - = no result shown; ! = not confirmed by another sample. Shown are actives, neighbours in structure and some others; about 2.2% of the full set was active somewhere.

SMILES	CCR6 antag	APJ antag	CXCR6 inh	EBI2 block	APJ ag	HTR2A ag	EBI2 conf	EBI2 ag	bGal counter
Cc1cc(OCC(=O)N2CCN(c3ccccn3)CC2)cc(C)c1Br	0	0	0	61.6	0	0	64.8	0	0
C[C@H](CO)N1C[C@H](C)[C@@H](CN(C)C(=O)c2cc(-c3ccccc3)on2)OCc2cn(nn2)CCCC1=O	-	-	0	0	-	0	-	-	-
CC(C)c1ccc(C2CC(c3ccc(Br)cc3)=NN2C(N)=S)cc1 (stereo not given)	0	0	0	72	0	0	60	0	0
c1ccc(COc2cccc(-c3cc4nc(NCCc5ccncc5)ccn4n3)c2)cc1	-	-	0	47	-	0	0	0	0
CC(=O)N1CCOc2ccc(S(=O)(=O)N3CCC(C(=O)NCc4ccc(Cl)cc4)CC3)cc21	-	-	0	90	-	0	80	0	0
CCOc1cc(/C=C2/SC(=Nc3ccccc3)N(Cc3cccnc3)C2=O)ccc1OCC#N	0	0	0	48	0	0	0	0	0
CCCOc1ccc(C(=O)N2CCN(c3ccc(N)cc3Cl)CC2)cc1	0	0	0	70	0	0	52	0	0
O=C(NCCc1ccccc1)C1CCN(S(=O)(=O)N2CCCCCC2)CC1	0	0	0	0	0	0	-	-	-
COC(=O)Cc1ccc(NC(=O)c2ccc3c(c2)C(=O)N(Cc2cccnc2)C3=O)cc1	0	0	0	0	0	0	-	-	-
O=C(CCc1nc2ccccc2c(=O)[nH]1)NNC(=O)COc1ccc(Br)cc1	0	0	0	59	0	0	0	0	0
O=[N+]([O-])c1cc2cccnc2c2ncccc12	0	0	0	0	0	0	-	-	-
CC(=O)Nc1ccc(C(=O)OCC(=O)c2ccc(C)c([N+](=O)[O-])c2)cc1	0	0	0	0	0	0	-	-	-
OC(COc1ccc(Cl)cc1)CSc1ccccn1 (stereo not given)	0	0	0	52	0	0	0	0	0
COc1ccc2c(c1)[nH]c1c(N3CCN(Cc4ccc5c(c4)OCO5)CC3)ncnc12	0	0	0	0	0	0	-	-	-
O=C1/C(=C\c2ccc(Cl)cc2)CCC1CNc1ccc(Cl)cc1 (stereo not given)	0	-	0	46.6	-	0	0	0	0
COc1ccc(/C=C/CN2CCC(C(=O)NC(c3ccc(F)cc3)c3ccc4ccccc4n3)CC2)cc1 (stereo not given)	-	-	0	60	-	0	0	0	0
COC1=CC(C)C2CC3OC(O)CC4C(C)=C(OC)C(=O)C(C2(C)C1=O)C34C (stereo not given)	-	-	0	0	-	0	-	-	-
O=C(c1cccc(S(=O)(=O)NCc2ccccc2)c1)N1CCN(Cc2ccccc2)CC1	0	0	0	0	0	0	-	-	-
O=c1[nH]c(C2CCN(S(=O)(=O)/C=C/c3ccccc3)CC2)nc2c1nnn2Cc1ccc(F)cc1	0	0	0	48	0	0	0	0	0
Cc1ccc(NC(=O)c2ccc3c(c2)C(=O)N(CC2CCCO2)C3=O)cc1C (stereo not given)	0	0	0	74.3	0	0	52.2	0	0
Clc1ccc(Nc2ccc(NCc3ccccc3)nn2)cc1	0	0	0	63	0	0	0	0	0
CCOC(=O)[C@]12CCCC=C1N(Cc1ccc(Cl)cc1Cl)C(=O)[C@H](CC(=O)N1CCN(C(=O)C3CC3)CC1)C2	-	-	0	0	-	0	-	-	-
COc1cc2nc(CN3CCN(S(=O)(=O)c4ccc(C)c(C)c4)CC3)[nH]c(=O)c2cc1OC	0	0	0	47	0	0	0	0	0
Cc1ccc(S(=O)(=O)N2CCOCC2)cc1NC(=O)CNCc1ccc(Cl)cc1Cl	0	0	0	0	0	0	-	-	-
CC(C)CNC(=S)NC(=O)c1csc([N+](=O)[O-])c1	0	0	0	0	0	0	-	-	-
SMILES	CCR6 antag	APJ antag	CXCR6 inh	EBI2 block	APJ ag	HTR2A ag	EBI2 conf	EBI2 ag	bGal counter
CCOc1c(OC(C)=O)ccc(/C=C2\N=C(SCC)SC2=O)c1[N+](=O)[O-]	0	0	0	0	0	0	-	-	-
CC(C)(C)NS(=O)(=O)c1ccc2[nH]c3c(c2c1)CCCCC3	0	0	0	63	0	0	67	0	0
CCOC(=O)CN(C(=O)Cn1nnc(-c2ccc(OC)cc2)n1)C(C(=O)NC1CCCC1)c1ccc(F)cc1 (stereo not given)	0	0	0	75	0	0	0	0	0
CC(=O)/C=C\c1ccccc1OC(=O)c1cc2ccccc2oc1=O	0	0	0	0	0	0	-	-	-
O=C(CNc1ccc(Br)cc1)c1ccc(O)cc1	0	0	0	0	0	0	-	-	-
CCCOc1ccc(/C=C/C(=O)N2CCN(c3ccccn3)CC2)cc1	0	0	0	46.1	0	0	0	0	0
CCOC(=O)c1ccc(N=c2sc(C(=O)OC)cc(=O)n2CCCN2CCOCC2)cc1	0	0	0	68	0	0	67!	0	0
COc1ccc(C(=O)/C=C/c2ccccc2F)c(OC(=O)c2ccc([N+](=O)[O-])cc2)c1	0	0	0	0	0	0	-	-	-
Cc1ccc2nsnc2c1NC(=O)CCl	0	0	0	0	0	0	-	-	-
O=C(NCc1ccc(F)cc1)N1[C@H]2CC[C@@H]1C=C(c1ccc(F)cc1OCc1ccccc1)C2	-	-	0	0	-	0	-	-	-
N#CC(C#N)=C1NC2(CCCCC2)Cc2ccccc21	0	0	0	0	0	0	-	-	-
O=C(CCCN1C(=O)/C(=C/c2cccs2)SC1=S)NNC(=O)c1ccc(F)cc1	0	0	0	63	0	0	0	0	0
CCN(C)C1CN(Cc2cn(Cc3cccc(C(F)(F)F)c3)nn2)S(=O)(=O)C1 (stereo not given)	-	-	0	0	-	0	-	-	-
CSC1=C(C#N)C(c2ccccc2)C(C(C)=O)=C(C)N1 (stereo not given)	0	0	0	0	0	0	-	-	-
CCCCCCSc1ccc(-c2nc3ccc(C)cn3c2NCc2ccccc2)cc1OC	0	0	0	72	0	0	0	0	0
COc1ccccc1N(C)S(=O)(=O)c1ccc(C(=O)Nc2cc(OC)c(OC)c(OC)c2)cc1	0	-	0	0	-	0	-	-	-
COc1ccc(OCCN2CCC(C(=O)NC(c3ccc(Cl)cc3)c3ncccc3C)CC2)cc1 (stereo not given)	-	-	0	55	-	0	0	0	0
